One compound from ChEMBL document CHEMBL2331234, “Novel analgesic/anti-inflammatory agents: 1,5-diarylpyrrole nitrooxyalkyl ethers and related compounds as cyclooxygenase-2 inhibiting nitric oxide donors” (J Med Chem, 2013) can be followed below.

One test deals with Mus musculus. Put plainly: Antinociceptive activity in po dosed Swiss albino mouse assessed as reduction in number of acetic acid-induced writhing counted 5 mins after acetic acid challenge counted for 10 mins. Type of test: functional. The settings on record: read-out: MED. The method, boiled down:
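Male Swiss albino mice (23-25 g) dosed orally, then given 0.6% acetic acid (10 mL/kg) ip. Stretching movements counted for 10 min, starting 5 min after the acetic acid. Control group received CMC. At least 7 mice/group; mean ± SEM, ANOVA with Fisher's PLSD.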
On the technique in general: In writhing tests, fewer writhes than in controls are read as antinociception.

The subject of test [1] is Rattus norvegicus. Put plainly: Antiinflammatory activity in Sprague-Dawley/Wistar rat assessed as decrease in carrageenan-induced hyperalgesia at 10 mg/kg, po administered 4 hrs after carrageenan-challenge measured after 30 mins (reference value: 34.8 +/- 3.0 g). Type of test: functional.
Test [2] relates to Rattus norvegicus. Briefly: Antiinflammatory activity in Sprague-Dawley/Wistar rat assessed as decrease in carrageenan-induced hyperalgesia at 10 mg/kg, po administered 4 hrs after carrageenan-challenge measured after 60 mins (reference value: 33.9 +/- 3.7 g). Type of test: functional.
Test [3] has as its system Rattus norvegicus. Put plainly: Antiinflammatory activity in Sprague-Dawley/Wistar rat assessed as decrease in carrageenan-induced hyperalgesia at 20 mg/kg, po administered 4 hrs after carrageenan-challenge measured after 30 mins (reference value: 34.8 +/- 3.0 g). Type of test: functional.
In test [4] the test system is Rattus norvegicus. Briefly: Antiinflammatory activity in Sprague-Dawley/Wistar rat assessed as decrease in carrageenan-induced hyperalgesia at 20 mg/kg, po administered 4 hrs after carrageenan-challenge measured after 60 mins (reference value: 33.9 +/- 3.7 g). Type of test: functional.
Test [5] deals with T1, Prostaglandin G/H synthase 2 (Homo sapiens, UniProt P35354).
T1 sequence (P35354 whole entry): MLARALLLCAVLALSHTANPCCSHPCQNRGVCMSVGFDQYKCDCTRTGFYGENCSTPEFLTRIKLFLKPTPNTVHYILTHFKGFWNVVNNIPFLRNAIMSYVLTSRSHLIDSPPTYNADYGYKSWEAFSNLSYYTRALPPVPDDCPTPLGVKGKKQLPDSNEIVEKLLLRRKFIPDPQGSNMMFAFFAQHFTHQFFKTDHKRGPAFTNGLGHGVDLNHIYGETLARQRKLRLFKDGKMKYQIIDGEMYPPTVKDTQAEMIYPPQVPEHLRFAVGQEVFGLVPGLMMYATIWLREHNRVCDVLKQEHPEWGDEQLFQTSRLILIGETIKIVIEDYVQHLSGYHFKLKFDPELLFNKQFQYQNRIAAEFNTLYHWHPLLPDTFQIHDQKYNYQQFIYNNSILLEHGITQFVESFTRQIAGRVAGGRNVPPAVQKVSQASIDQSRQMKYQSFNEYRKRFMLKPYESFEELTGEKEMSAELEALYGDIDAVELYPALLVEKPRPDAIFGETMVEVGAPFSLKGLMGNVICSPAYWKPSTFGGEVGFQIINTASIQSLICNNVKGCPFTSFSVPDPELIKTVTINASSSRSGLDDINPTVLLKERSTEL
Put plainly: (§1) Inhibition of COX2 in human whole blood assessed as reduction in LPS-induced PGE2 generation pre-treated prior to LPS-challenge. The method, boiled down: (§2)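 Heparinized whole blood came from three healthy volunteers pretreated with aspirin 300 mg 48 h before sampling to suppress platelet COX-1. Compounds in DMSO were added at 0.1-300 µM final. Blood was incubated with LPS 10 µg/mL for 24 h at 37 °C. Plasma PGE2 was measured by RIA.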

Test [6] concerns the target T2, Prostaglandin G/H synthase 2 (Homo sapiens) (UniProt P35354).
T2 sequence (whole entry): T1 sequence (P35354 whole entry)
Described as §1. Summed up: as §2

Test [7] relates to Rattus norvegicus. Briefly: Antiinflammatory activity in Sprague-Dawley/Wistar rat assessed as decrease in carrageenan-induced hyperalgesia at 20 mg/kg, po administered 4 hrs after carrageenan-challenge measured after 120 mins (reference value: 31.4 +/- 3.7 g). Type of test: functional.
Test [8] concerns Rattus norvegicus. Briefly: Antiinflammatory activity in Sprague-Dawley/Wistar osteoarthritis model rat assessed as decrease in monoiodoacetate-induced hyperalgesia at 20 mg/kg, po bid for 14 days administered from day of monoiodoacetate-challenge […] post by paw pressure test (reference value: 32.6 +/- 2.9 g). Type of test: functional.
A further test has as its system Aorta. Briefly: Vasorelaxant activity in Wistar rat endothelium-removed thoracic aortic rings assessed as reduction of KCl-induced vasoconstriction treated after KCl-challenge. Type of test: functional, tissue-based. The method, boiled down:
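Thoracic aortic rings from male Wistar rats (250-350 g), endothelium removed by rubbing; removal confirmed as <10% relaxation to ACh 10 µM in KCl 30 mM-contracted rings. Rings contracted with KCl 30 mM; at plateau, 3-fold increasing compound concentrations (1 nM-10 µM) added. Isometric tension recorded. Emax given as % of KCl tone; pIC50 as -log molar concentration halving that tone. 6-10 experiments; also run with ODQ 1 µM.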

In test [9] the test system is Rattus norvegicus. Put plainly: Antiinflammatory activity in Sprague-Dawley/Wistar rat assessed as decrease in carrageenan-induced paw edema at 20 mg/kg, po administered 3 hrs 30 mins after carrageenan-challenge measured after 60 mins (reference value: 2.48 +/- 0.06 mL). Type of test: functional. For orientation: Carrageenan injected into the paw causes an acute inflammation.

Test [10] deals with Rattus norvegicus. Briefly: Antiinflammatory activity in Sprague-Dawley/Wistar osteoarthritis model rat assessed as decrease in monoiodoacetate-induced hyperalgesia at 20 mg/kg, po bid for 14 days administered from day of monoiodoacetate-challenge followed by additional compound treatment after 30 mins […] by paw pressure test (reference value: 30.4 +/- 3.1 g). Type of test: functional.

Test [11] has as its target T3, Prostaglandin G/H synthase 1 (Mus musculus, UniProt P22437).
T3 sequence (P22437 whole entry): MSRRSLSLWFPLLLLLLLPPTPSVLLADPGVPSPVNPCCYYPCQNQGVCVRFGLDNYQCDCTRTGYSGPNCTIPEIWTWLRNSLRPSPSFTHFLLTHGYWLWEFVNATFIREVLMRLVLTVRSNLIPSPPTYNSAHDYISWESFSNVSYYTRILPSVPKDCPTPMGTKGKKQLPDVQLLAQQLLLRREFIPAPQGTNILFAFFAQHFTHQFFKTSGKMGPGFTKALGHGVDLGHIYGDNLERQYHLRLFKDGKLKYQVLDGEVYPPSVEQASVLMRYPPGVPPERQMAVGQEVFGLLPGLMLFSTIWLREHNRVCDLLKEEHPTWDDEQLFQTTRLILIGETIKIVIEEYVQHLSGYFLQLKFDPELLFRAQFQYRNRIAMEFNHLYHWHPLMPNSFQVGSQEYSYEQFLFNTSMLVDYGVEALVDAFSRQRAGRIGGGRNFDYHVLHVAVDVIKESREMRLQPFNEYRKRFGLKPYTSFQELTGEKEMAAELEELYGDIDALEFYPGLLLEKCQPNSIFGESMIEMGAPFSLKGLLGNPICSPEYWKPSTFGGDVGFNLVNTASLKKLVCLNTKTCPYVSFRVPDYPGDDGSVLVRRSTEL
Put plainly: Inhibition of arachidonic acid-induced COX1 activity in mouse J774 cells assessed as decrease in PGE2 levels incubated for 15 mins prior to arachidonic acid-challenge measured after 30 mins by RIA. Type of test: cell-based. Summed up:
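Cells were in DMEM with 10% FBS and adhered for 2 h at 37 °C. They were pretreated with compound (10 µM; 0.1-1 µM where inhibition exceeded 50%) for 15 min, then given 15 µM arachidonic acid for 30 min at 37 °C. Supernatant PGE2 was measured by RIA. Triplicate wells were used and the mean of three experiments reported. IC50 came from a variable-slope sigmoidal fit.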

Structures are written as SMILES. Where only a bound is given, the exact number is not on record here.

A word on the IC50: it is the concentration at which inhibition is half-maximal. The IC80 is the point of the concentration-response curve where the effect stands at 80%.

For the compound `Cc1c(CCOCCO[N+](=O)[O-])cc(-c2ccc(S(C)(=O)=O)cc2)n1-c1ccc(F)cc1`, in the test on Mus musculus, the minimal effective dose is 10 mg/kg. For the same compound, the Activity worked out at 55.1 g with Rattus norvegicus [1]; 52.6 g with Rattus norvegicus [2]; 56.8 g with Rattus norvegicus [3]; 49.2 g in the test on Rattus norvegicus [4]; 43.8 g with Rattus norvegicus [7]; 43.5 g in the test with Rattus norvegicus [8]. The Activity worked out at 1.92 mL with Rattus norvegicus [9] and 45.1 g with Rattus norvegicus [10]. In addition, the results for the IC50 (in test [5]; in the test on Aorta; in test [11]) were 0.64 µM, at least 10 µM and over 10 µM, respectively. In addition, the IC80 in test [6] was found to be 2.26 µM. Further, the inhibition entry in [6] is “Dose-dependent effect”. Moreover, the pIC50 entry in the test on Aorta was “Dose-dependent effect”.
